Assay outcomes (PubChem BioAssay)
MEKK2wt PB1 HTS: raises or lowers MEK5 binding to wildtype human MEKK2 PB1 domain | Q9Y2U5 | bead flow cytometry, Alexa488-MEK5 binding to MEKK2 WT; actives lie on both sides | binding response (% of control), % at 10 µM | hit rate 1.1% among 290,000 | AID 1531; in the data active = binding response below about 67% or above about 130%
Dynein cargo inh: dynein cargo transport inhibition. hit rate 0.47% among 220,000. z-score, hits read low. AID 1381. 3617.4 mouse cells, GR-EGFP nuclear translocation imaging; test concentration mostly 20 µM; stimulated with dexamethasone, 1 µM; hits give low values;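 active = plate z-score of nuclear minus cytoplasmic receptor signal below a set negative limit, without overly bright fluorescence or cell loss, cut at about -3.5 in these data, passing the limit was not always enough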;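 note: z-score of nuclear minus cytoplasmic ring GR-EGFP intensity difference per well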
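Buffer or medium: Induction medium lacking tetracycline, stripped serum | Also added: Dexamethasone agonist, 1.0 µM final, for 30 min | Timing: 48 h induction, 1 h compound, 30 min dex at 37 °C | Detection: Formaldehyde fixation, Hoechst nuclear stain, 10x automated fluorescence imaging | Measure: Nuclear versus cytoplasmic GR-EGFP signal, averaged per well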
MEKK2mut PB1 HTS: signal of MEK5 binding to mutant human MEKK2 PB1 domain. bead flow cytometry, Alexa488-MEK5 binding to MEKK2 mutant. percent response, % at 10 µM. hit rate 0.35% among 290,000; in the data active = percent response above about 24%, passing the limit was not always enough
ATG4B inh: inhibitors of human ATG4B cysteine protease; inhibition, % at 8.33 µM; hit rate 0.51% among 340,000; ATG4B cleavage of LC3-PLA2, NBD-HPC fluorescence, 1 h; in the data active = inhibition above about 40%
MEKK3 PB1 HTS: modulators (inhibitors or enhancers) of MEK5 binding to human MEKK3 PB1 domain | binding response (% of control), % at 10 µM | hit rate 1.4% among 290,000 | bead-based flow cytometry, Alexa488-MEK5 binding to MEKK3; actives lie on both sides; 0 = blocked by unlabeled MEK5, 100 = vehicle | Q99759 | AID 1529;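 active = binding response more than 3 SD above or below the average of its plate-row segment, actives on both sides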;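 note: Alexa488 bead fluorescence after subtracting the streptavidin-only scavenger bead signal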
B2AR ag: agonists of human beta-2 adrenergic receptor inducing internalization; P07550; Am2.2-beta2AR cells, FAP receptor internalization, flow cytometry; response, % (concentration not given with the values); hit rate 0.43% among 340,000; AID 504454;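 active = response above a set limit, near 3 SD of response in nonfluorescent compounds, cut at about 42% in these data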
Target sequence (P07550 whole entry, looked up): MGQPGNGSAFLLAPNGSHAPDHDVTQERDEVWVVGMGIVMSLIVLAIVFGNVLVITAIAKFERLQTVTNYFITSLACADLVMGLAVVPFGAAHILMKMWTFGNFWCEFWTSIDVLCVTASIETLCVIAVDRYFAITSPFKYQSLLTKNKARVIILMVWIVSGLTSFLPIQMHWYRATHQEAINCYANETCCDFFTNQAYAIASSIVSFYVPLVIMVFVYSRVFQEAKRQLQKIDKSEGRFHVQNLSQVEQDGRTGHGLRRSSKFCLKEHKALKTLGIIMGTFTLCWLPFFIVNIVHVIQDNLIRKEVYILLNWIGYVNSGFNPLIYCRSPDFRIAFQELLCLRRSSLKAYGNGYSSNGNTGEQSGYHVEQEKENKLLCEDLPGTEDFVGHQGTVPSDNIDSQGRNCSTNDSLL
MEKK2wt confirm: raises or lowers MEK5 binding to wildtype human MEKK2, retest; AID 1892; shares compounds with MEKK3 PB1 HTS; bead flow cytometry, Alexa488-MEK5 binding to MEKK2 WT; actives lie on both sides; binding response (% of control), % at 10 µM; hit rate 2.4% among 5,900; in the data active = binding response below about 16% or above about 210%; inactive = in between
MEKK2mut confirm: signal of MEK5 binding to mutant human MEKK2, retest. shares compounds with MEKK3 PB1 HTS. percent response, % at 10 µM. hit rate 2% among 5,900. bead flow cytometry, Alexa488-MEK5 binding to MEKK2 mutant; in the data active = percent response mostly above about 71%, no sharp cut-off; inactive = mostly below about 38%;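 note: higher means compound restores mutant binding toward wildtype level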
MEKK3 confirm: MEKK3-MEK5 PB1 inhibition, single concentration confirmation; shares compounds with MEKK3 PB1 HTS; bead flow cytometry, Alexa488-MEK5 binding to MEKK3; hits give low values; binding response (% of control), % at 10 µM; hit rate 1.8% among 5,900;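 active = binding response below 72% of control, or above a set upper limit, though filed actives all read lower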;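 note: 100% = DMSO only wells and 0% = binding blocked by excess unlabeled MEK5; lower values mean stronger disruption of MEK5 binding to MEKK3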
An asterisk follows results filed as active; nt = no result shown; [ ] = remark or other dose. Only some compounds are listed: those with a hit (about 2.9% of all), similar ones and a draw of the others.

SMILES	MEKK2wt PB1 HTS	Dynein cargo inh	MEKK2mut PB1 HTS	ATG4B inh	MEKK3 PB1 HTS	B2AR ag	MEKK2wt confirm	MEKK2mut confirm	MEKK3 confirm
Cc1cc[n+](CC[n+]2ccc(C)cc2)cc1	nt	nt	nt	-1.2	nt	1.3	nt	nt	nt
COc1cc(/C=N/NC(=S)Nc2cccc(C(=O)O)c2)ccc1O	111.0	0.852	2.0	-4.0	143.0*	-3.9	102.0	9.0	102.0
O=C(NCCc1c[nH]c2ccccc12)c1ccc(F)cc1F	100.0	nt	3.0	-3.5	96.0	11.6	nt	nt	nt
COc1ccc(CNCC(O)(c2ccc(Cl)cc2)c2ccc(Cl)cc2)cc1OC	179.0*	-0.698	39.0	4.0	113.0	18.4	131.0	9.0	100.0
CCOC(=O)c1ccc(N2NC(=O)/C(=C/c3ccc(OC(=O)c4ccco4)c(OC)c3)C2=O)cc1	88.0	-1.12	-2.0	nt	100.0	nt	nt	nt	nt
Cc1ccccc1C(=O)NC(=S)Nc1ccc2[nH]c(=O)[nH]c2c1	117.0	-0.248	3.0	12.0	135.0*	0.5	96.0	-1.0	99.0
N#Cc1ccccc1CSc1nc2ccsc2c(=O)n1Cc1ccccn1	100.0	0.337	-1.0	7.1	104.0	1.8	nt	nt	nt
Cc1ccc(/C=C2/NC(=O)N(c3ccccc3)C2=O)o1	96.0	-0.0402	3.0	-5.0	99.0	9.7	nt	nt	nt
Cc1ccc2nc(N(CCCN(C)C)C(=O)CN3C(=O)c4ccccc4C3=O)sc2c1	125.0	-0.464	9.0	-5.1	100.0	-2.5	nt	nt	nt
CCCNC(=O)c1onc(CSc2ccncc2)c1C(=O)NCCC	85.0	-0.157	6.0	-0.9	86.0	-6.4	nt	nt	nt
CCN(CC(=O)Nc1ccccc1-c1ccccc1)Cc1nc2ccccc2c(=O)[nH]1	72.0	-0.327	-3.0	0.6	64.0*[inhibitor]	3.5	98.0	-3.0	97.0
Cc1ccc(C(=O)NC(=S)Nc2ccc(-c3ccc(CO)o3)cc2)cc1	97.0	-0.142	-45.0	0.2	95.0	-2.5	nt	nt	nt
Cc1ccc(Nc2c(-c3ccccc3O)nc3ncccn23)cc1	108.0	0.501	28.0	-1.8	130.0*	0.1	96.0	-1.0	98.0
Cc1cc2nc(N3C(=O)CNC3=S)sc2cc1C	97.0	0.211	-2.0	3.4	97.0	1.1	nt	nt	nt
CCCCc1nc2cc(C(=O)N3CCN(c4cnccn4)CC3)ccc2o1	101.0	nt	-1.0	-6.2	95.0	3.9	nt	nt	nt
Cc1cc(C(=O)Nc2cc(Br)ccc2O)on1	98.0	nt	2.0	4.0	101.0	14.7	nt	nt	nt
N#CCc1ccc(Oc2ccc([N+](=O)[O-])cn2)cc1	52.0	-0.0324	-19.0	-8.1	48.0*[inhibitor]	-1.0	106.0	7.0	106.0
CC1(C)C(=O)C2(CCCCC2)C(=O)OC1c1cccn1-c1ccc([N+](=O)[O-])cc1 (stereo unspecified)	107.0	-0.464	0.0	10.6	133.0*	-0.4	103.0	3.0	101.0
CC(C)(C)OC(=O)N(Cc1ccccc1)Cc1ccccc1OCc1ccc(NC(=O)C2CCC2)cc1	nt	nt	nt	24.4	nt	-0.3	nt	nt	nt
O=c1ccc2ccc(OCc3ccccc3)cc2o1	98.0	nt	-1.0	13.6	98.0	-6.1	nt	nt	nt
COc1cc(CNC(C)c2ccccc2)cc(Br)c1OCc1ccccc1 (stereo unspecified)	192.0*	nt	17.0	2.0	112.0	14.7	164.0	31.0	105.0
COc1cccc(OC)c1C(=O)OCC(=O)Nc1ccc(OC(F)(F)F)cc1	96.0	-1.06	-4.0	-10.7	96.0	-8.8	nt	nt	nt
Cc1cccc(C)c1OCC(O)Cn1nnc2ccccc21 (stereo unspecified)	102.0	0.175	6.0	7.2	99.0	0.4	nt	nt	nt
CCCSC(=O)N(CC)CC(=O)Nc1c(CC)cccc1CC	100.0	0.8	1.0	-0.2	96.0	1.8	nt	nt	nt
COc1ccc(C(=O)Nc2cc3c4c(c2)C(C)C(=O)N4CCC3)cc1OC (stereo unspecified)	nt	nt	nt	-5.0	nt	-1.2	nt	nt	nt
SMILES	MEKK2wt PB1 HTS	Dynein cargo inh	MEKK2mut PB1 HTS	ATG4B inh	MEKK3 PB1 HTS	B2AR ag	MEKK2wt confirm	MEKK2mut confirm	MEKK3 confirm
Fc1ccccc1N1CCN(C(c2ccncc2)c2nnnn2C2CCCC2)CC1 (stereo unspecified)	81.0	3.34	-16.0	-17.5	77.0*[inhibitor]	0.3	123.0	6.0	105.0
O=C(c1cc(Cl)ccc1Cl)N1CCOCC1	-4.0*[inhibitor]	-0.622	-21.0	-0.9	0.0*[inhibitor]	1.9	106.0	13.0	102.0
CCS(=O)(=O)N1Cc2ccccc2CC1C(=O)Nc1ccc(OC)cc1 (stereo unspecified)	1.0*[inhibitor]	-0.131	-23.0	6.0	2.0*[inhibitor]	-5.5	96.0	-4.0	97.0
Cc1onc(-c2ccccc2Cl)c1C(=O)NCCn1c(C)cc2ccccc21	nt	nt	-31.0	-5.1	71.0*[inhibitor]	-4.7	98.0	-7.0	98.0
CN(Cc1ccc(F)cc1)C(=O)c1sccc1-c1ccccc1	102.0	nt	2.0	2.6	100.0	-3.6	nt	nt	nt
COc1ccc(OC(C)c2nnc(N)s2)cc1 (stereo unspecified)	105.0	-0.358	11.0	-1.1	103.0	0.1	nt	nt	nt
C/C(=N\NC(=O)C1CC1)c1ccc2c(c1)OCCO2	6.0*[inhibitor]	0.583	-46.0	-3.8	4.0*[inhibitor]	-14.4	109.0	7.0	105.0
CC(C)OCCCN1CN(S(=O)(=O)c2ccccc2)c2nc3ccccc3nc21	11.0*[inhibitor]	-0.275	-66.0	-20.1	6.0*[inhibitor]	-1.2	107.0	2.0	104.0
Cc1ccc(-n2nc3c(c2NC(=O)/C=C\c2ccc4c(c2)OCO4)CSC3)c(C)c1	83.0	-0.612	-7.0	-11.1	72.0*[inhibitor]	4.0	98.0	-3.0	102.0
Cc1cc(C(=O)NNC(=S)NCc2ccccc2)cs1	95.0	-0.602	-1.0	3.8	96.0	27.5	nt	nt	nt
CCN(CC)CCOC(=O)c1ccc(N/C=C(/C#N)c2nc(-c3ccc(OC)c(OC)c3)cs2)cc1	94.0	0.16	-1.0	-22.6	29.0*[inhibitor]	18.5	53.0	-45.0	15.0*
CCOc1cccc2sc(N(CCCN(C)C)C(=O)c3ccc(C(=O)c4ccccc4)cc3)nc12	161.0*	nt	35.0*	2.3	108.0	30.1	154.0	23.0	105.0
COc1ccc(N2C(=O)CCC2(C#N)c2ccc(Br)cc2)cc1 (stereo unspecified)	63.0	1.07	-25.0	-6.2	49.0*[inhibitor]	-4.0	98.0	-5.0	102.0
Cc1ccc2c(Cl)cc(Cl)c(OCC(=O)O)c2n1	113.0	-0.247	1.0	3.3	129.0*	-1.2	95.0	-3.0	95.0
